Source: ChEMBL document CHEMBL4000187, “Design and synthesis of emodin derivatives as novel inhibitors of ATP-citrate lyase” (Eur J Med Chem, 2017)
Activity calls are given as the source filed them. The calls are words filed in the database; no cut-off is given here.

Experiments:
[1] = target: T1, ATP-citrate synthase (Homo sapiens) (UniProt P53396); experiment: Inhibition of ATP citrate lyase (unknown origin) at 10 uM using sodium citrate as substrate after 60 mins by ADP-Glo luminescence assay relative to control
T1 sequence (whole entry): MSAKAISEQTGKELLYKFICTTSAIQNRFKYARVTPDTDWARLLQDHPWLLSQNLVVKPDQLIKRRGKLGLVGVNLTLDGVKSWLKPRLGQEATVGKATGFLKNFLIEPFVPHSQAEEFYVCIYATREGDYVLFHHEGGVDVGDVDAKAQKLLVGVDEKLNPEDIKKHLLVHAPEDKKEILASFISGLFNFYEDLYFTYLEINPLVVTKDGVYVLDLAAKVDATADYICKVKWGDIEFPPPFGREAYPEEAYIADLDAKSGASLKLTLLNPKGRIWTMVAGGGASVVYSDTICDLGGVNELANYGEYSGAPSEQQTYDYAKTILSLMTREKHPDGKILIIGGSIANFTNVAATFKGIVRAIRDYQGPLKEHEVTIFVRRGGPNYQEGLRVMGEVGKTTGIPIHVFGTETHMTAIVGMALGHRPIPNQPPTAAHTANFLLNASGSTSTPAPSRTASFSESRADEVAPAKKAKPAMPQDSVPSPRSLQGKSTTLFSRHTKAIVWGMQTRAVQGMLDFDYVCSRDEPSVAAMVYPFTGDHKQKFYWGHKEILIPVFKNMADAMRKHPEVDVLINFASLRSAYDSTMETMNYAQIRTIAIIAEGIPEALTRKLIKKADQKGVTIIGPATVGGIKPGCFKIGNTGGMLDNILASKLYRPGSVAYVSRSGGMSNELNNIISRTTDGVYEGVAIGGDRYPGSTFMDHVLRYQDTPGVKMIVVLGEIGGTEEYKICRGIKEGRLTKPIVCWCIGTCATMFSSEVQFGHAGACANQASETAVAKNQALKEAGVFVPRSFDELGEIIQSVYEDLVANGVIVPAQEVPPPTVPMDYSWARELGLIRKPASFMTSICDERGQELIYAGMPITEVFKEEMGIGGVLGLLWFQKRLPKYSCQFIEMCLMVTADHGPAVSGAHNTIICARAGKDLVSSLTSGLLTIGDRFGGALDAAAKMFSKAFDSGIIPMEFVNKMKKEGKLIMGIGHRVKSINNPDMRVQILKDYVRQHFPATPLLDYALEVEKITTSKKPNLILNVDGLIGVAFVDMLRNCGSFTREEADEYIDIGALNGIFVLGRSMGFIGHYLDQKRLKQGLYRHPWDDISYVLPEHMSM
In short: (§1)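 ADP-Glo reagent then added for 45 min at room temperature, and ADP formed was read by luminescence. Dose-response run in duplicate over 0.03–30 µM in 3.3-fold serial dilutions.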

A549 [2] = experiment: Antiproliferative activity against human A549 cells at 5 uM after 24 hrs by WST1 assay relative to control; assay type: functional; settings: A549, 24 h
In short: (§2)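 A549 cells seeded at 5 × 10⁴/well in Ham's F-12 with 10% FBS, with or without compound, cultured 24 h at 37 °C in 5% CO₂. Single-concentration screen at 5 µM; dose-escalation at 1, 5, 10 µM. WST-1 reagent added, 1 h incubation, absorbance at 450 nm. ACL shRNA/siRNA knockdown served as positive control.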

ATP-citrate synthase = target: T2, ATP-citrate synthase (Homo sapiens, UniProt P53396); experiment: Inhibition of ATP citrate lyase (unknown origin) using sodium citrate as substrate after 60 mins by ADP-Glo luminescence assay; in short: as §1
T2 sequence (P53396 whole entry): T1 sequence (whole entry)

A549 [3] = experiment: Inhibition of cancer stemness in human A549 cells under 3D culture condition assessed as reduction in spheroid size at 25 uM by Hoechst 33342/Sytox green staining-based confocal microscopic method; assay type: functional, cell-based
In short: (§3)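 Cells seeded at 2000 per well onto 1.5% agarose-coated wells and grown 2 days at 37 °C, 5% CO₂ to form spheroids before treatment. Staining used Hoechst 33342 for all nuclei plus Sytox Green for dead cells, each at 1:10,000 final. Confocal imaging measured spheroid inner area and Sytox Green integrated density (IntDen), with IntDen/Area as the index.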

HMLE [4] = experiment: Inhibition of cancer stemness in snail expressing HMLE cells under 3D culture condition assessed as reduction in spheroid size at 25 uM by Hoechst 33342/Sytox green staining-based confocal microscopic method; assay type: functional, cell-based; settings: Homo sapiens; in short: as §3
HMLE [5] = experiment: Inhibition of cancer stemness in snail expressing HMLE cells under 3D culture condition assessed as induction of apoptosis in spheroid at 25 uM by Hoechst 33342/Sytox green staining-based confocal microscopic method; assay type: functional, cell-based; settings: Homo sapiens; in short: as §3
A549 [6] = experiment: Inhibition of cancer stemness in human A549 cells under 3D culture condition assessed as induction of apoptosis in spheroid at 25 uM by Hoechst 33342/Sytox green staining-based confocal microscopic method; assay type: functional, cell-based; in short: as §3
A549 [7] = experiment: Antiproliferative activity against human A549 cells after 24 hrs by WST1 assay; assay type: functional, cell-based; in short: as §2
A549 [8] = experiment: Antiproliferative activity against human A549 cells at 10 uM after 24 hrs by WST1 assay relative to control; assay type: functional; settings: A549, 24 h; in short: as §2
A549 [9] = experiment: Inhibition of cancer stemness in human A549 cells under 3D culture condition assessed as induction of apoptosis in spheroid by Hoechst 33342/Sytox green staining-based confocal microscopic method; assay type: functional, cell-based; in short: as §3
A549 [10] = experiment: Inhibition of cancer stemness in human A549 cells under 3D culture condition assessed as reduction in spheroid size by Hoechst 33342/Sytox green staining-based confocal microscopic method; assay type: functional, cell-based; in short: as §3
HMLE [11] = experiment: Inhibition of cancer stemness in snail expressing HMLE cells under 3D culture condition assessed as induction of apoptosis in spheroid by Hoechst 33342/Sytox green staining-based confocal microscopic method; assay type: functional, cell-based; settings: Homo sapiens; in short: as §3
[12] = target: T1, ATP-citrate synthase (Homo sapiens); experiment: Inhibition of ATP citrate lyase (unknown origin) at 3.3 uM using sodium citrate as substrate after 60 mins by ADP-Glo luminescence assay relative to control; in short: as §1
HMLE [13] = experiment: Inhibition of cancer stemness in snail expressing HMLE cells under 3D culture condition assessed as reduction in spheroid size by Hoechst 33342/Sytox green staining-based confocal microscopic method; assay type: functional, cell-based; settings: Homo sapiens; in short: as §3

Row | Compound | inhibition [1] [%] | IC50 (ATP-citrate synthase) [µM] | further results
1 | COc1cc2c(c(OC)c1Cl)C(=O)c1c(OC)cc(C)cc1C2=O | 0 |  | 
2 | Cc1cc(O)c2c(c1)C(=O)c1c(Cl)c(O)cc(O)c1C2=O |  | 9.6 | inhibition at 5 µM (A549 [2]): 40 to 80%
3 | Cc1cc(O)c2c(c1)C(=O)c1cc(O)c(-c3ccncc3)c(O)c1C2=O | 0 |  | 
4 | Cc1cc(O)c2c(c1)C(=O)c1cc(O)c(-c3ccccc3)c(O)c1C2=O | 8 |  | 
5 | Cc1cc(O)c2c(c1)C(=O)c1cc(O)cc(O)c1C2=O | 0 |  | 
6 | COc1cccc(-c2c(O)cc3c(c2O)C(=O)c2c(O)cc(C)cc2C3=O)c1 |  | 21.2 | 
7 | COc1ccc(-c2ccccc2)cc1NS(=O)(=O)c1cc(Cl)cc(Cl)c1O |  |  | inhibition (A549 [3]): Active; inhibition (HMLE [4]): Active; inhibition (HMLE [5]): Active; inhibition (A549 [6]): Active
8 | COc1cc(OC)cc(-c2c(O)cc3c(c2O)C(=O)c2c(O)cc(C)cc2C3=O)c1 | 0 |  | 
9 | Cc1cc(O)c2c(c1)C(=O)c1c(Br)c(O)c(Br)c(O)c1C2=O | > 99 | 2.9 | inhibition (A549 [7]): Dose-dependent effect; inhibition at 5 µM (A549 [2]): 40 to 80%; inhibition at 10 µM (A549 [8]): 100%; inhibition (A549 [9]): Dose-dependent effect; inhibition (A549 [10]): Dose-dependent effect; inhibition (HMLE [11]): Dose-dependent effect; inhibition [12]: > 99%; inhibition (HMLE [13]): Dose-dependent effect
10 | Cc1cc(O)c2c(c1)Cc1c(Cl)c(O)cc(O)c1C2=O |  | 3.8 | inhibition at 5 µM (A549 [2]): 40 to 80%
11 | Cc1cc(O)c2c(c1)C(=O)c1cc3c(c(O)c1C2=O)CN(c1ccccc1)CO3 |  | 25.8 | 
12 | Cc1cc(O)c2c(c1)C(=O)c1cc(O)c(-c3cnn(C)c3)c(O)c1C2=O |  | 13.3 | inhibition (A549 [7]): Dose-dependent effect; inhibition at 5 µM (A549 [2]): 40 to 80%
13 | Cc1cc(O)c2c(c1)C(=O)c1cc(O)c(-c3cccnc3)c(O)c1C2=O |  | 21.1 | 
14 | Cc1cc(O)c2c(c1)C(=O)c1cc(O)c(CN(C)c3ccccc3)c(O)c1C2=O | 6 |  | 
15 | Cc1cc(O)c2c(c1)C(=O)c1c(c(O)c(-c3cccnc3)c(O)c1-c1cccnc1)C2=O |  | 23.5 | 
16 | Cc1ccc(-c2c(O)cc3c(c2O)C(=O)c2c(O)cc(C)cc2C3=O)cc1 | 0 |  | 
17 | Cc1cc(O)c2c(c1)C(=O)c1cc(O)c(CN3CCOCC3)c(O)c1C2=O | 10 |  | 
18 | Cc1cc(O)c2c(c1)C(=O)c1cc3c(c(O)c1C2=O)CN(c1ccc2ocnc2c1)CO3 |  | 29.7 | 
19 | Cc1cc(O)c2c(c1)C(=O)c1cc(O)c(I)c(O)c1C2=O |  | 7.5 | 
20 | Cc1cc(O)c2c(c1)C(=O)c1cc(O)c(Cl)c(O)c1C2=O |  | 12.6 | inhibition at 5 µM (A549 [2]): 40 to 80%
21 | Cc1cc(O)c2c(c1)Cc1cc(O)cc(O)c1C2=O | 0 |  | 
22 | Cc1cccc(-c2c(O)cc3c(c2O)C(=O)c2c(O)cc(C)cc2C3=O)c1 |  | 30 | 
23 | COc1ccc(-c2c(O)cc3c(c2O)C(=O)c2c(O)cc(C)cc2C3=O)cc1 |  | 18.8 | 
24 | Cc1cc(O)c2c(c1)C(=O)c1cc(O)c(CN3CCCCC3)c(O)c1C2=O | 6 |  | 
